The results in this text go back to ChEMBL document CHEMBL1152956, “Synthesis and cytotoxic activity of 5,6-heteroaromatically annulated pyridine-2,4-diamines” (Bioorg Med Chem, 2009).

Assay [1] in a line: Growth inhibition of human LCLC-103H cells at 20 uM after 96 hrs by crystal violet staining. It is filed as functional. To be noted: read-out: GI. The procedure, abridged: (§1)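 This was a single-concentration screen. Actively dividing cells had 96 h continuous exposure to compound diluted 1000-fold from a DMSO solution into medium. Cells were fixed with glutaraldehyde and stained with crystal violet. Bound dye was redissolved in 70% ethanol and read at OD 570 nm. Growth inhibition was expressed against untreated controls.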

Assay [2] concerns 5637. Put plainly: Growth inhibition of human 5637 cells at 20 uM after 96 hrs by crystal violet staining. The note with it: Homo sapiens, 5637, 96 h; read-out: GI. It is filed as functional. The procedure, abridged:
as §1

The subject of assay [3] is A-427. Put plainly: Growth inhibition of human A427 cells at 20 uM after 96 hrs by crystal violet staining. It is filed as functional. To be noted: A-427, 96 h, read-out: GI. The procedure, abridged: as §1
The test system of assay [4] is DAN-G. Put plainly: Growth inhibition of human DAN-G cells at 20 uM after 96 hrs by crystal violet staining. To be noted: read-out: GI. The assay is classed as functional. Summed up:
as §1

The subject of assay [5] is RT-4. Put plainly: Cytotoxicity against human RT4 cells after 96 hrs by crystal violet staining. It is filed as functional, cell-based. To be noted: RT-4, 96 h. Summed up:
(§2)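 Compounds were held as 20 mM DMSO stocks at -20 °C and serially diluted in DMSO to working solutions of 20, 10, 5.0, 2.50, 1.25 and […]. Five of these were diluted 1000-fold into medium, with DMSO-only controls. Dividing cells had 96 h continuous exposure, then glutaraldehyde fixation and crystal violet staining. Dye was redissolved in 70% ethanol and read at OD 570 nm. IC50 came from linear regression of log dose–response curves.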

Assay [6] deals with MCF7. Put plainly: Growth inhibition of human MCF7 cells at 20 uM after 96 hrs by crystal violet staining. It is filed as functional. The note with it: MCF7, 96 h, read-out: GI. Summed up: as §1
Assay [7] has as its system A-427. Nature of the assay: Cytotoxicity against human A427 cells after 96 hrs by crystal violet staining. It is filed as functional, cell-based. The note with it: A-427, 96 h. The procedure, abridged: as §2
The test system of assay [8] is 5637. Nature of the assay: Cytotoxicity against human 5637 cells after 96 hrs by crystal violet staining. The note with it: Homo sapiens, 5637, 96 h. It is filed as functional, cell-based. Summed up:
as §2

The nature of assay [9]: Cytotoxicity against human LCLC-103H cells after 96 hrs by crystal violet staining. It is filed as functional, cell-based. The procedure, abridged:
as §2

Assay [10] has as its system RT-4. Put plainly: Growth inhibition of human RT4 cells at 20 uM after 96 hrs by crystal violet staining. The assay is classed as functional. The note with it: RT-4, 96 h, read-out: GI. Summed up: as §1
Assay [11] concerns MCF7. Put plainly: Cytotoxicity against human MCF7 cells after 96 hrs by crystal violet staining. It is filed as functional, cell-based. To be noted: MCF7, 96 h. The procedure, abridged:
as §2

For assay [12], the system named is DAN-G. Put plainly: Cytotoxicity against human DAN-G cells after 96 hrs by crystal violet staining. It is filed as functional, cell-based. Summed up: as §2

A value given as a limit tells only on which side of the number the result lay.

On to `CN(C)c1cc(N)c2c3c(sc2n1)CCCC3`, for which the inhibition of growth at 20 µM (in assay [1]; in the assay with 5637 [2]; in the assay with A-427 [3]; in the assay on DAN-G [4]; in the assay with MCF7 [6]; with RT-4 [10]) was below 50% throughout. In addition, the IC50 (in the assay with RT-4 [5]; in the assay on A-427 [7]; with 5637 [8]; in assay [9]; in the assay with MCF7 [11]; in the assay with DAN-G [12]) was above 20 µM throughout.

`Cc1oc2nc(N3CCCC3)cc(N)c2c1C`: the inhibition of growth at 20 µM (in [1]; in the assay with 5637 [2]; with A-427 [3]; in the assay with DAN-G [4]; in the assay with MCF7 [6]; in the assay with RT-4 [10]) was below 50% throughout. The IC50 (in the assay with RT-4 [5]; with A-427 [7]; in the assay with 5637 [8]; in assay [9]; in the assay on MCF7 [11]; in the assay on DAN-G [12]) was above 20 µM throughout.

With `Cc1oc2nc(N(C)C)cc(N)c2c1C`, the inhibition of growth at 20 µM (in [1]; with 5637 [2]; in the assay with A-427 [3]; in the assay on DAN-G [4]; in the assay on MCF7 [6]; in the assay with RT-4 [10]) was below 50% each time. Moreover, the IC50 (in the assay on RT-4 [5]; in the assay on A-427 [7]; in the assay on 5637 [8]; in assay [9]; in the assay with MCF7 [11]; in the assay with DAN-G [12]) was above 20 µM throughout.

In general, IC50 refers to the concentration that inhibits the measured activity by half. Higher therefore signals weaker potency in that assay.
